Laboratory results reported in ChEMBL document CHEMBL3600344, “Novel thiourea-based sirtuin inhibitory warheads” (Bioorg Med Chem Lett, 2015).
Values belong to the molecule of their own block, whether it stands above or below them. Peptide text beside a SMILES is read from it.

Experiments:
[1] = Antioxidant activity assessed as inhibition of superoxide radical anion generation at 200 uM after 5 mins in presence of NBT and NADH relative to control; format: physicochemical
[2] = target: T1, NAD-dependent protein deacetylase sirtuin-2 (Homo sapiens, UniProt Q8IXJ6); test: Inhibition of human His6-tagged SIRT2 using H2N-HK-(Nepsilon-acetyl-lysine)-LM-COOH as substrate after 10 mins by HPLC analysis
T1 sequence (Q8IXJ6 whole entry): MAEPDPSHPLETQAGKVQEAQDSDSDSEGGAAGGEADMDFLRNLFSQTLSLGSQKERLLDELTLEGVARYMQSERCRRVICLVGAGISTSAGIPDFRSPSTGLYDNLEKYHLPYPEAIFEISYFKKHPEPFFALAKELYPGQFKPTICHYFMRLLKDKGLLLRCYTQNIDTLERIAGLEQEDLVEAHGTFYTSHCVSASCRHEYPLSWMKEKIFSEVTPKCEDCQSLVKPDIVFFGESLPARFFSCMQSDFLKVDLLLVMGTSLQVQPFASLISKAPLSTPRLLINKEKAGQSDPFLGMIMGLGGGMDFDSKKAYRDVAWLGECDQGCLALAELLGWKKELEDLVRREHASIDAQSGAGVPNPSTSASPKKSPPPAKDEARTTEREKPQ

[3] = target: T2, NAD-dependent protein deacetylase sirtuin-3, mitochondrial (Homo sapiens, UniProt Q9NTG7); test: Inhibition of human His6-tagged SIRT3 using H2N-HK-(Nepsilon-acetyl-lysine)-LM-COOH as substrate after 8 mins by HPLC analysis
T2 sequence (Q9NTG7 whole entry): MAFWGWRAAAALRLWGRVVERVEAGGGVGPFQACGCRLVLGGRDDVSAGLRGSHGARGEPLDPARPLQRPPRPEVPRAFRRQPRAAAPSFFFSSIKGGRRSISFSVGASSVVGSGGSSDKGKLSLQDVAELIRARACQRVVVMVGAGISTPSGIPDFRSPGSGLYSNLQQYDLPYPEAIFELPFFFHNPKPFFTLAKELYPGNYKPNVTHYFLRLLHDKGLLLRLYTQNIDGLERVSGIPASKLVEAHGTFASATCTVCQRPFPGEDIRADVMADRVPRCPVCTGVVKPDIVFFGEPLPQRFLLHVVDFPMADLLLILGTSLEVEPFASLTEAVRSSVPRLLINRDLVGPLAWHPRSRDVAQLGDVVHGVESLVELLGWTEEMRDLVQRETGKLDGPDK

[4] = Stability of the compound assessed as Streptomyces griseus pronase-mediated degradation by measuring compound remaining at 160 uM after 60 mins by HPLC analysis; format: ADME; details: read-out: Stability
Summary of the method: (§1)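 Compound incubated with pronase (broad-specificity protease mixture), percent compound remaining followed over time up to 60 min; a control peptide incubated under the same condition.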

[5] = target: T3, NAD-dependent protein deacetylase sirtuin-1 (Homo sapiens, UniProt Q96EB6); test: Inhibition of human His6 or GST-tagged SIRT1 using H2N-HK-(Nepsilon-acetyl-lysine)-LM-COOH as substrate after 10 mins by HPLC analysis
T3 sequence (Q96EB6 whole entry): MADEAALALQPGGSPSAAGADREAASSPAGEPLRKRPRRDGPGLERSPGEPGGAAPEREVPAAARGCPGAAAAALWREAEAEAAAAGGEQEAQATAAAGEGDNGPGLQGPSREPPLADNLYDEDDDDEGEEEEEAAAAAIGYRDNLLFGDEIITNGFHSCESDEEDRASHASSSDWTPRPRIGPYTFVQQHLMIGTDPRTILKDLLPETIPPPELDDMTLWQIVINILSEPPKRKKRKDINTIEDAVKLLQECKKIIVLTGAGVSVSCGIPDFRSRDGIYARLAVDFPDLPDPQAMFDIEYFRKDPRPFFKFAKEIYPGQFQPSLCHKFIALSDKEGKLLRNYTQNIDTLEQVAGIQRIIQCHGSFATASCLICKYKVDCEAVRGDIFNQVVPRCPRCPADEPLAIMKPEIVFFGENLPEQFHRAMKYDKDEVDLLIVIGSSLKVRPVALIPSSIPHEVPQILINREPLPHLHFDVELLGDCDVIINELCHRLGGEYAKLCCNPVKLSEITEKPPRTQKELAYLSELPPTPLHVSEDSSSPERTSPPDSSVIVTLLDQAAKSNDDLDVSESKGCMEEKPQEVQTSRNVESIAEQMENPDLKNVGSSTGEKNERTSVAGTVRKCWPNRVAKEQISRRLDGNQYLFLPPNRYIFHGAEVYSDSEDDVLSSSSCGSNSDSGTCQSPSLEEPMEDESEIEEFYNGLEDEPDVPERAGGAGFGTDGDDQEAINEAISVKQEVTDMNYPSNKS

[6] = target: NAD-dependent protein deacylase sirtuin-6 (Homo sapiens, UniProt Q8N6T7); test: Inhibition of human SIRT6 using H2N-EALPK-(Nepsilon-myristoyl-lysine)-TGGPQ-CONH2 as substrate after 12 mins by HPLC analysis
Sequence of NAD-dependent protein deacylase sirtuin-6 (Q8N6T7 whole entry): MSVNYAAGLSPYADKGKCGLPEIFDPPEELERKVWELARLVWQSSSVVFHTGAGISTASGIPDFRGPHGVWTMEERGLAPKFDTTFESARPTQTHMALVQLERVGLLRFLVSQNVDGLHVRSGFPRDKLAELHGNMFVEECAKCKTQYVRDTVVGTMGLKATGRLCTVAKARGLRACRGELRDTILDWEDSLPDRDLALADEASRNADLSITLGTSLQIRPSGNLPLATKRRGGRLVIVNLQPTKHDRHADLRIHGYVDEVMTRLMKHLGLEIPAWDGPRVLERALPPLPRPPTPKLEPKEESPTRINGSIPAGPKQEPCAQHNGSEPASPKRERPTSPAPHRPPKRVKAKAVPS

[7] = target: NAD-dependent protein deacylase sirtuin-5, mitochondrial (Homo sapiens, UniProt Q9NXA8); test: Inhibition of human SIRT5 using CH3CONH-AR-(Nepsilon-succinyl-lysine)-ST-CONH2 as substrate after 5 mins by HPLC analysis
Sequence of NAD-dependent protein deacylase sirtuin-5, mitochondrial (Q9NXA8 whole entry): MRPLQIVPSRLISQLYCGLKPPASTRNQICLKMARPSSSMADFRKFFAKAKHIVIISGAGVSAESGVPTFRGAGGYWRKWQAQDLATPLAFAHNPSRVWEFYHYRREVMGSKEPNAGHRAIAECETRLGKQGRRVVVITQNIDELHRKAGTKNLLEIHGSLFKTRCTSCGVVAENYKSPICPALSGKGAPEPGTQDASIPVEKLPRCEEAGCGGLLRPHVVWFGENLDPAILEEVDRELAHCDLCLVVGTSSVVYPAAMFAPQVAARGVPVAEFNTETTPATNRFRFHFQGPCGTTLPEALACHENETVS

[8] = Stability of the compound assessed as Streptomyces griseus pronase-mediated degradation at 160 uM measured within 3 mins by HPLC analysis; format: ADME; details: 0.05 h; summary of the method: as §1

- IC50 [2]: 1.65 µM
- IC50 [3]: 2.2 µM
- remaining at 1 h, 160 µM [4]: 88%
- inhibition (INH) [1]: 50%
- IC50 [5]: 5.6 µM
Compound: CNC(=S)NCCCC[C@H](NC(=O)[C@H](CCCCNC(C)=O)NC(C)=O)C(=O)N[C@@H](CCCCNC(C)=O)C(N)=O

- IC50 [6]: 2400 µM
- IC50 [7]: 5 µM
Compound: CC(=O)NCCCC[C@H](NC(=O)[C@H](CCCCNC(=S)NCCC(=O)O)NC(=O)[C@H](CCCCNC(C)=O)NC(C)=O)C(N)=O

- IC50 [7]: > 100 µM
Compound: CC(=O)NCCCC[C@H](NC(=O)[C@H](CCCCNC(=S)NCCCC(=O)O)NC(=O)[C@H](CCCCNC(C)=O)NC(C)=O)C(N)=O

- IC50 [7]: > 100 µM
Compound: CC(=O)NCCCC[C@H](NC(=O)[C@H](CCCCNC(=S)NCC(=O)O)NC(=O)[C@H](CCCCNC(C)=O)NC(C)=O)C(N)=O

More lines, now with the values behind:

Compound: CC(=O)NCCCC[C@H](NC(=O)[C@H](CCCCNC(C)=S)NC(=O)[C@H](CCCCNC(C)=O)NC(C)=O)C(N)=O
- inhibition (INH) [1]: 6%

Compound: CSCC[C@H](NC(=O)[C@H](CC(C)C)NC(=O)[C@H](CCCCNC(C)=O)NC(=O)[C@H](CCCCN)NC(=O)[C@@H](N)Cc1cnc[nH]1)C(=O)O (H-HKK(Ac)LM-OH)
- Stability [8]: Unstable

Compound: CC(=O)NCCCC[C@H](NC(=O)[C@H](CCCCNC(N)=S)NC(=O)[C@H](CCCCNC(C)=O)NC(C)=O)C(N)=O
- IC50 [2]: 30.4 µM
- IC50 [3]: 5.4 µM
- IC50 [5]: 49.9 µM

Compound: CC(=O)NCCCC[C@H](NC(=O)[C@H](CCCCNC(=S)Nc1ccccc1)NC(=O)[C@H](CCCCNC(C)=O)NC(C)=O)C(N)=O
- IC50 [5]: 62.9 µM
